Active and inactive are the calls of the source. The calls are words filed in the database; no cut-off is given here.
Key:
[1] = tested on: L1210; assay: Antitumor activity against mouse L1210 cells allografted in ip dosed mouse assessed as change in body weight at optimal dose administered every 6 hrs on day 1, 5 and 9 post tumor implantation measured on day 5 relative to control; assay type: functional
Method in brief: (§1)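 Mice bearing tumour cells implanted ip (intracerebrally in the IC-L1210 system) got compound in 0.9% saline ip on the stated schedule, or orally to nonfasting animals in the PO-L1210 system. Day-1 dosing, per day, or every 6 h counted from implantation. The value is the difference in average body weight change (g) on day 5 between the optimal-dose group (T) and controls (C).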

[2] = tested on: L1210; assay: Antitumor activity against 5-azacytidine-resistant mouse L1210 cells allografted in ip dosed mouse assessed as increase in life span at optimal dose administered qd from day 1 to day 9 post tumor implantation relative to control; assay type: functional
Method in brief: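 An L1210 subline resistant to 5-azacytidine (L1210/AZA) was implanted ip in mice. Drug given ip in 0.9% saline, dose-response in twofold steps, dose in mg/kg per injection. % ILS over untreated control survival at the optimal dose. Test minus control body-weight change on day 5.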

[3] = Chemical stability in 1 N ammonium hydroxide solution at room temperature after 7 days; assay type: physicochemical; conditions: 168 h
Method in brief: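 The compound was stored 7 days at room temperature in 1 N ammonium hydroxide, then recovered and checked as the free base.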

[4] = tested on: L1210; assay: Antitumor activity against mouse L1210 cells allografted in po dosed mouse assessed as dose required for maximal activity administered qd from day 1 to day 9 post tumor implantation; assay type: functional
Method in brief: (§2)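 Tumour cells were implanted ip (intracerebrally for IC-L1210), with the compound given in 0.9% saline ip, or orally to nonfasting mice in PO-L1210. Dose–response series each halved the preceding dose, expressed as mg/kg per injection. Activity was read as % increase in life-span (% ILS) over untreated controls, and from this the minimum, optimal and maximum active doses were taken.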

[5] = tested on: P388; assay: Antitumor activity against mouse P388 cells allografted in ip dosed mouse assessed as change in body weight at optimal dose administered qd from day 1 to day 9 post tumor implantation measured on day 5 relative to control; assay type: functional; method in brief: as §1
[6] = tested on: Mus musculus; assay: Toxicity in ip dosed mouse allografted with mouse L1210 cells assessed as dose required for optimal activity administered qd on day 1 post tumor implantation; assay type: organism-based; conditions: in vivo; method in brief: as §2
[7] = tested on: L1210; assay: Antitumor activity against mouse L1210 cells allografted in ip dosed mouse assessed as increase in life span at optimal dose administered qd on day 1 post tumor implantation relative to control; assay type: functional
Method in brief: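 L1210 leukemia cells implanted ip in mice. Drug given ip in 0.9% saline: day 1 only (QD1); days 1, 5, 9 (Q4D); every 6 h on days 1, 5, 9 (Q4D(Q6H)); or days 1-9 (QD1-9). Dose-response run in twofold steps, dose in mg/kg per injection. % ILS versus untreated controls at the optimal dose. Toxicity taken as test minus control body-weight change on day 5.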

[8] = tested on: L1210; assay: Antitumor activity against mouse L1210 cells allografted in ip dosed mouse assessed as dose required for maximal activity administered qd from day 1 to day 9 post tumor implantation; assay type: functional; method in brief: as §2
[9] = tested on: Mus musculus; assay: Toxicity in ip dosed mouse allografted with 5-azacytidine-resistant mouse L1210 cells assessed as dose required for optimal activity administered qd from day 1 to day 9 post tumor implantation; assay type: organism-based; conditions: in vivo; method in brief: as §2
[10] = tested on: Mus musculus; assay: Toxicity in ip dosed mouse allografted with mouse L1210 cells assessed as dose required for optimal activity administered every 6 hrs on day 1, 5 and 9 post tumor implantation; assay type: organism-based; conditions: in vivo; method in brief: as §2
[11] = Therapeutic index, ratio of toxicity in ip dosed mouse allografted with mouse L1210 cells assessed as optimal dose required for maximum increase in life span to antitumor activity against mouse L1210 cells allografted in ip dosed mouse assessed as lowest dose required for 40% increase in life span; assay type: organism-based; conditions: in vivo, read-out: TI
Method in brief: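 Mice tumored ip with L1210 and treated ip on days 1-9 (QD1-9) with drug in 0.9% saline, using serial twofold dose dilutions. Survival gain over untreated controls was expressed as % ILS. Dose-response relationships came from five QD1-9 experiments. TI = optimal dose for maximum % ILS ÷ lowest dose giving 40% ILS.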

[12] = tested on: L1210; assay: Antitumor activity against mouse L1210 cells allografted in ip dosed mouse assessed as dose required for minimal activity administered qd from day 1 to day 9 post tumor implantation; assay type: functional; conditions: read-out: MED; method in brief: as §2
[13] = tested on: Mus musculus; assay: Toxicity in ip dosed mouse allografted with mouse L1210 cells assessed as dose required for optimal activity administered qd on day 1, 5 and 9 post tumor implantation; assay type: organism-based; conditions: in vivo; method in brief: as §2
[14] = tested on: P388; assay: Antitumor activity against mouse P388 cells allografted in ip dosed mouse assessed as dose required for minimal activity administered qd from day 1 to day 9 post tumor implantation; assay type: functional; conditions: read-out: MED; method in brief: as §2
[15] = tested on: L1210; assay: Antitumor activity against 5-azacytidine-resistant mouse L1210 cells allografted in ip dosed mouse assessed as change in body weight at optimal dose administered qd from day 1 to day 9 post tumor implantation measured on day 5 relative to control; assay type: functional; method in brief: as §1
[16] = tested on: L1210; assay: Antitumor activity against mouse L1210 cells allografted in ip dosed mouse assessed as dose required for minimal activity administered qd on day 1 post tumor implantation; assay type: functional; conditions: 24 h, read-out: MED; method in brief: as §2
[17] = Solubility of the compound in water at pH 6; assay type: physicochemical
[18] = tested on: L1210; assay: Antitumor activity against mouse L1210 cells allografted in ip dosed mouse assessed as dose required for minimal activity administered qd on day 1, 5 and 9 post tumor implantation; assay type: functional; conditions: 24 h, read-out: MED; method in brief: as §2
[19] = tested on: L1210; assay: Cytotoxicity against mouse L1210 cells assessed as cessation of growth in presence of cytidine; assay type: functional, cell-based
[20] = Half life of the compound at 25 degC at pH 7 by HPLC analysis; assay type: physicochemical
[21] = Drug degradation in 1 N ammonium hydroxide solution assessed as l-beta-D-Ribofuranosyl-3-guanylurea level; assay type: physicochemical
[22] = tested on: L1210; assay: Cytotoxicity against mouse L1210 cells assessed as cessation of growth in presence of uridine; assay type: functional, cell-based
[23] = tested on: B16; assay: Antitumor activity against mouse B16 cells allografted in ip dosed mouse assessed as dose required for minimal activity administered qd from day 1 to day 9 post tumor implantation; assay type: functional; conditions: read-out: MED; method in brief: as §2
[24] = tested on: L1210; assay: Cytotoxicity against mouse L1210 cells assessed as cessation of growth; assay type: functional, cell-based
[25] = Drug degradation in lactated Ringer's solution at 25 degC after 4.7 hrs; assay type: physicochemical; conditions: read-out: Drug degradation

Cl.NC1=NC(=O)N([C@@H]2O[C@H](CO)[C@@H](O)[C@H]2O)CN1
Activity [1]: -2.5 g | ILS [2]: 0% | Stability [3]: Stable | MAD [4]: 400 mg/kg | Activity [5]: -4.3 g | Activity [6]: 600 mg/kg | ILS [7]: 34% | MAD [8]: 200 mg/kg | Activity [9]: 25 mg/kg | Activity [10]: 125 mg/kg | selectivity ratio [11]: 10 | minimal effective dose [12]: 3.13 mg/kg | Activity [13]: 600 mg/kg | minimal effective dose [14]: 12.5 mg/kg | Activity [15]: 0.1 g | minimal effective dose [16]: 300 mg/kg | solubility [17]: 40 mg/mL | minimal effective dose [18]: 12.5 mg/kg

Nc1ncn([C@@H]2O[C@H](CO)[C@@H](O)[C@H]2O)c(=O)n1 [AZACITIDINE]
Activity [1]: -1.5 g | ILS [2]: 0% | Activity [19]: inactive | half-life [20]: 48 h | MAD [4]: 25 mg/kg | Activity [5]: -4.3 g | Activity [6]: 50 mg/kg | ILS [7]: 73% | MAD [8]: 3.13 mg/kg | Stability [21]: Unstable | Activity [10]: 5 mg/kg | Activity [22]: inactive | selectivity ratio [11]: 7.5 | minimal effective dose [23]: 1.5 mg/kg | minimal effective dose [12]: 0.75 mg/kg | Activity [24]: Active | Activity [13]: 10 mg/kg | minimal effective dose [14]: 0.75 mg/kg | minimal effective dose [16]: 12.5 mg/kg | minimal effective dose [18]: 5 mg/kg | degraded at 4.7 h [25]: 15%

From ChEMBL document CHEMBL3272089, “Synthesis and antitumor activity of dihydro-5-azacytidine, a hydrolytically stable analogue of 5-azacytidine” (J Med Chem, 1977)
